How the values were obtained:
Assay type in all cases: functional
[1] = Growth inhibition of human SF268 cells assessed as cell growth at 10 uM incubated for 48 hrs by sulforhodamine B assay relative to control; settings: SF-268, 48 h, read-out: Activity
Procedure, shortened: (§1)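 Run in the standard NCI 60-cell-line screen. Cells were exposed to drug for two days, and the read-out was sulforhodamine B staining. Compound was tested at a single final concentration of 10 µM in every line, and results are reported as growth percent.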

[2] = system: M14; assay: Growth inhibition of human M14 cells assessed as cell growth at 10 uM incubated for 48 hrs by sulforhodamine B assay relative to control; settings: M14, 48 h, read-out: Activity; procedure, shortened: as §1
[3] = system: SK-MEL-2; assay: Growth inhibition of human SK-MEL-2 cells assessed as cell growth at 10 uM incubated for 48 hrs by sulforhodamine B assay relative to control; settings: SK-MEL-2, 48 h, read-out: Activity; procedure, shortened: as §1
[4] = Growth inhibition of human UACC257 cells assessed as cell growth at 10 uM incubated for 48 hrs by sulforhodamine B assay relative to control; settings: UACC-257, 48 h, read-out: Activity
Procedure, shortened: (§2)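 NCI 60-cell line standard protocol, one-dose screen: single final concentration 10 µM, 2-day drug exposure, sulforhodamine B (SRB) endpoint; read-out is growth percent relative to untreated control.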

[5] = system: 786-0; assay: Growth inhibition of human 786-0 cells assessed as cell growth at 10 uM incubated for 48 hrs by sulforhodamine B assay relative to control; settings: 786-0, 48 h, read-out: Activity; procedure, shortened: as §1
[6] = Growth inhibition of human Caki1 cells assessed as cell growth at 10 uM incubated for 48 hrs by sulforhodamine B assay relative to control; settings: CAKI-1, 48 h, read-out: Activity; procedure, shortened: as §1
[7] = Growth inhibition of human TK10 cells assessed as cell growth at 10 uM incubated for 48 hrs by sulforhodamine B assay relative to control; settings: TK-10, 48 h, read-out: Activity; procedure, shortened: as §2
[8] = Growth inhibition of human DU145 cells assessed as cell growth at 10 uM incubated for 48 hrs by sulforhodamine B assay relative to control; settings: DU-145, 48 h, read-out: Activity; procedure, shortened: as §1
[9] = Growth inhibition of human HCC2998 cells incubated for 48 hrs by sulforhodamine B assay; settings: HCC 2998, 48 h
Procedure, shortened: (§3)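 NCI 60-cell-line panel, standard protocol. Cells exposed to compound for two days, growth read by sulforhodamine B staining. Tested at five 10-fold dilutions, top concentration 100 µM, to give dose-response curves.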

[10] = system: HT-29; assay: Growth inhibition of human HT-29 cells incubated for 48 hrs by sulforhodamine B assay; settings: HT-29, 48 h; procedure, shortened: as §3
[11] = system: SK-MEL-28; assay: Growth inhibition of human SK-MEL-28 cells incubated for 48 hrs by sulforhodamine B assay; settings: SK-MEL-28, 48 h; procedure, shortened: as §3
[12] = system: SK-MEL-5; assay: Growth inhibition of human SK-MEL-5 cells incubated for 48 hrs by sulforhodamine B assay; settings: SK-MEL-5, 48 h; procedure, shortened: as §3
[13] = Growth inhibition of human IGROV1 cells incubated for 48 hrs by sulforhodamine B assay; settings: IGROV-1, 48 h; procedure, shortened: as §3
[14] = system: 786-0; assay: Growth inhibition of human 786-0 cells incubated for 48 hrs by sulforhodamine B assay; settings: 786-0, 48 h; procedure, shortened: as §3
[15] = system: SN12C; assay: Growth inhibition of human SN12C cells incubated for 48 hrs by sulforhodamine B assay
Procedure, shortened: (§4)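 Tested in the standard NCI 60-cell-line protocol with two-day drug exposure and a sulforhodamine B endpoint. Compounds were first screened at a single final concentration of 10 µM, reported as growth percent. They were then run as five 10-fold dilutions starting from a high concentration of 100 µM to give dose-response curves.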

[16] = system: MDA-MB-231; assay: Growth inhibition of human MDA-MB-231 cells incubated for 48 hrs by sulforhodamine B assay; settings: MDA-MB-231, 48 h; procedure, shortened: as §3
[17] = Growth inhibition of human Hs 578T cells incubated for 48 hrs by sulforhodamine B assay
[18] = Growth inhibition of human BT549 cells incubated for 48 hrs by sulforhodamine B assay; settings: BT-549, 48 h; procedure, shortened: as §3
[19] = system: T47D; assay: Growth inhibition of human T47D cells incubated for 48 hrs by sulforhodamine B assay; procedure, shortened: as §4
[20] = system: MDA-MB-468; assay: Growth inhibition of human MDA-MB-468 cells incubated for 48 hrs by sulforhodamine B assay; settings: MDA-MB-468, 48 h; procedure, shortened: as §3
[21] = Growth inhibition of human HL-60(TB) cells assessed as cell growth at 10 uM incubated for 48 hrs by sulforhodamine B assay relative to control; settings: HL-60, 48 h, read-out: Activity
Procedure, shortened: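 Single-dose screen in the NCI 60-cell-line panel at one final concentration of 10 µM. Two-day drug exposure with a sulforhodamine B endpoint. Values are growth percent for each cell line.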

[22] = Growth inhibition of human RPMI8226 cells assessed as cell growth at 10 uM incubated for 48 hrs by sulforhodamine B assay relative to control; settings: RPMI-8226, 48 h, read-out: Activity; procedure, shortened: as §1
[23] = system: SR; assay: Growth inhibition of human SR cells assessed as cell growth at 10 uM incubated for 48 hrs by sulforhodamine B assay relative to control; settings: read-out: Activity; procedure, shortened: as §1
[24] = Growth inhibition of human HOP62 cells assessed as cell growth at 10 uM incubated for 48 hrs by sulforhodamine B assay relative to control; settings: HOP-62, 48 h, read-out: Activity; procedure, shortened: as §1
[25] = system: NCI-H322M; assay: Growth inhibition of human NCI-H322M cells assessed as cell growth at 10 uM incubated for 48 hrs by sulforhodamine B assay relative to control; settings: read-out: Activity; procedure, shortened: as §1
[26] = Growth inhibition of human COLO205 cells assessed as cell growth at 10 uM incubated for 48 hrs by sulforhodamine B assay relative to control; settings: COLO 205, 48 h, read-out: Activity; procedure, shortened: as §1
[27] = Growth inhibition of human HCT116 cells assessed as cell growth at 10 uM incubated for 48 hrs by sulforhodamine B assay relative to control; settings: HCT-116, 48 h, read-out: Activity; procedure, shortened: as §1
[28] = read-out: pLC50 (the source's name) (converted)

Compound: CC(C)[C@@]12C[C@@H](NC(=O)CO)[C@@](C)(O1)[C@@H]1CC[C@@H](C)[C@H]1[C@@H]2OC(=O)c1ccc2ccccc2c1
- growth at 10 µM [1]: 79%
- growth at 10 µM [2]: 95.2%
- growth at 10 µM [3]: 100%
- growth at 10 µM [4]: 101%
- growth at 10 µM [5]: 85%
- growth at 10 µM [6]: 52.6%
- growth at 10 µM [7]: 102%
- growth at 10 µM [8]: 98.4%
- GI50 [9]: 15.8 µM
- LC50 [9]: 57.5 µM
- TGI ([9]; read-out: pTGI (converted)): 30.2 µM
- GI50 [10]: 17.4 µM
- LC50 [10]: 60.3 µM
- TGI ([10]; read-out: pTGI (converted)): 32.4 µM
- GI50 [11]: 16.6 µM
- LC50 [11]: 57.5 µM
- TGI ([11]; read-out: pTGI (converted)): 30.9 µM
- GI50 [12]: 16.6 µM
- LC50 [12]: 56.2 µM
- TGI ([12]; read-out: pTGI (converted)): 30.9 µM
- GI50 [13]: 17.8 µM
- CC50 [13, 28]: 61.7 µM
- TGI ([13]; read-out: pTGI (converted)): 33.1 µM
- GI50 [14]: 13.8 µM
- LC50 [14]: 56.2 µM
- TGI ([14]; read-out: pTGI (converted)): 28.2 µM
- GI50 [15]: 11 µM
- CC50 [15, 28]: 55 µM
- TGI ([15]; read-out: pTGI (converted)): 24.5 µM
- GI50 [16]: 15.1 µM
- CC50 [16, 28]: 67.6 µM
- TGI ([16]; read-out: pTGI (converted)): 32.4 µM
- GI50 ([17]; read-out: GI50): 2.23 µM
- GI50 ([17]; read-out: pGI50 (converted)): 2.24 µM
- CC50 [17, 28]: > 100 µM
- TGI ([17]; read-out: pTGI (converted)): 8.91 µM
- GI50 [18]: 14.8 µM
- CC50 [18, 28]: 57.5 µM
- TGI ([18]; read-out: pTGI (converted)): 28.8 µM
- GI50 [19]: 14.8 µM
- CC50 [19, 28]: 56.2 µM
- TGI ([19]; read-out: pTGI (converted)): 28.8 µM
- GI50 [20]: 14.8 µM
- CC50 [20, 28]: 57.5 µM
- TGI ([20]; read-out: pTGI (converted)): 28.8 µM
- growth at 10 µM [21]: 99.3%
- growth at 10 µM [22]: 67.6%
- growth at 10 µM [23]: 82.5%
- growth at 10 µM [24]: 89.3%
- growth at 10 µM [25]: 89.5%
- growth at 10 µM [26]: 110%
- growth at 10 µM [27]: 75.7%
